Structures are written as SMILES. Calls of active or inactive are those of the source. No cut-off for these calls is given here.

One may read the EC50 as the concentration needed to bring the measured effect to its halfway point. The logD is the decadic logarithm of the distribution of all forms, ionised or not, between an organic phase and buffer at a given pH. Read a low logD as a more hydrophilic compound.

The target in data set [1] is T1, Free fatty acid receptor 1 (Homo sapiens, UniProt O14842). In words: Agonist activity at human FFA1 receptor expressed in CHO cells assessed as increase in intracellular calcium flux at 100 nM by FLIPR assay relative to control. Type of data set: functional, cell-based. The method, boiled down:
(§1)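 CHO cells stably expressing human FFA1 (NM_005303), seeded at 15 K cells/well and grown 16 h at 37 °C, 5% CO2. Calcium flux read by FLIPR Tetra. Response = (A−B)/(C−B)×100, with B vehicle and C 10 μM γ-linolenic acid. Mean of three independent experiments.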
A general note: A change in cytosolic calcium serves as a functional read-out for many receptors and channels.

Data set [2] concerns Mus musculus. Nature of the data set: Antidiabetic activity in po dosed overnight fasted ICR mouse assessed as decrease in blood glucose level administered glucose 30 mins post compound treatment measured at 15 to 120 mins by OGTT. Type of data set: functional, organism-based. In a few lines: (§2)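 Male ICR mice, 10 weeks old, fasted 12 h and randomized (n = 6). Compound given orally at 10, 20 or 40 mg/kg in 0.5% CMC, with 30% glucose (3 g/kg) orally 30 min later. Tail blood glucose measured by test strips at −30, 0, 15, 30, 45, 60 and 120 min. Student's t test vs vehicle.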

In data set [3] the test system is Mus musculus. Nature of the data set: Antidiabetic activity in overnight fasted STZ-induced type 2 diabetic C57BL/6 mouse model assessed as decrease in blood glucose level at 20 mg/kg, po administered glucose 30 mins post compound treatment measured at 15 to 120 mins by OGTT. Type of data set: functional, organism-based. In a few lines: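 Male C57BL/6 mice on 45% fat diet for 4 weeks, then STZ 80 mg/kg ip, then high-fat diet 4 more weeks. Mice with fasting glucose ≥11.1 mmol/L were used, fasted 12 h (n = 6). Oral dose in 0.5% CMC, with 20% glucose (2 g/kg) orally 30 min later. Strip glucose read at −30, 0, 15, 30, 45, 60 and 120 min.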

Data set [4] addresses T1, Free fatty acid receptor 1. Nature of the data set: Agonist activity at human FFA1 receptor expressed in CHO cells assessed as increase in intracellular calcium flux by FLIPR assay. The data set is classed as functional, cell-based. The method, boiled down: as §1
Data set [5] relates to Mus musculus. In words: Toxicity in overnight fasted ICR mouse assessed as hypoglycemia at 40 mg/kg, po measured at 30 to 180 mins. The conditions noted are these: in vivo. The data set is classed as organism-based. The method, boiled down: (§3)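 Male ICR mice, 10 weeks old, fasted overnight, in 3 groups (n = 6). Single oral dose in 0.5% CMC. Tail-vein blood glucose measured by strips at 0, 30, 60, 90, 120 and 180 min. Mean ± SEM, Student's t test.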

A short description of data set [6]: 1-octanol-phosphate buffer partition coefficient, log D of the compound at 100 uM at pH 7.4 after 24 hrs by shake-flask method. Type of data set: physicochemical. In a few lines: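 Test compound at 100 μM final (from 10 mM DMSO stock) in 0.01 M phosphate buffer pH 7.4 and 1-octanol, shaken 700 rpm for 24 h, phases left 1 h to separate. Each phase analysed by HPLC in duplicate at 254 nm. LogD is the octanol/buffer peak-area ratio, corrected with two calibration points per compound per solvent. Three independent experiments.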

Data set [7] concerns Mus musculus. In words: Toxicity in overnight fasted ICR mouse assessed as hypoglycemia at 15 mg/kg, po measured at 30 to 180 mins. Type of data set: organism-based. The conditions noted are these: in vivo. The method, boiled down:
as §3

The subject of data set [8] is Mus musculus. In words: Antidiabetic activity in overnight fasted ICR mouse assessed as decrease in blood glucose level at 20 mg/kg, po administered glucose 30 mins post compound treatment measured at 15 to 120 mins by OGTT. The data set is classed as functional, organism-based. In a few lines:
as §2

T1 sequence (O14842 whole entry): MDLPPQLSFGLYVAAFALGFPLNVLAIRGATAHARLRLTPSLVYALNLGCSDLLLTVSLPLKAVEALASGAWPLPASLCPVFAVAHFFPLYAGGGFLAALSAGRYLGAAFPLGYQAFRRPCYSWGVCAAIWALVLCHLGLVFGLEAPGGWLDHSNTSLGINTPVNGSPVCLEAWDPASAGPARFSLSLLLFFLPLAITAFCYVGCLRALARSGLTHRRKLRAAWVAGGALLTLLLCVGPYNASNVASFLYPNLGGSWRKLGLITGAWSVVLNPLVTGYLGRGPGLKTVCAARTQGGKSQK

Turning to `Cc1cc(OCCCS(C)(=O)=O)ccc1-c1cccc(COc2ccc(OCC(=O)O)c(F)c2)c1`, the Activity in data set [1] was 61.3%; in the data set with Mus musculus [2] it was “Dose-dependent effect”; in the data set with Mus musculus [5], “Non-toxic”. In addition, the outcome in the data set with Mus musculus [3] was Active. For the same compound, the concentration giving a half-maximal response (EC50) in data set [4] stood at 43.6 nM. In data set [6], this compound showed a logD at 24 h, 100 µM of 1.63.
Consider `Cc1cc(OCCOCc2ccccc2)cc(C)c1-c1cccc(COc2ccc(OCC(=O)O)c(F)c2)c1`, for which the Activity in data set [1] was found to be 23.6%.
`COc1ccc(Cl)cc1C(=O)NCCc1ccc(S(=O)(=O)NC(=O)NC2CCCCC2)cc1` [GLYBURIDE]: the Activity result in the data set with Mus musculus [7] is “Toxic”.
In the case of `Cc1cc(OCc2cccc(-c3c(C)cc(OCCCS(C)(=O)=O)cc3C)c2)ccc1N(CC(=O)O)C(=O)c1ccccc1`, the Activity in data set [1] worked out at 2.57%.
Consider `CCOc1cc(C)c(-c2cccc(COc3ccc(OCC(=O)O)c(F)c3)c2)c(C)c1`, for which, in data set [1], the Activity was found to be 53.1%. In addition, in data set [4], the EC50 worked out at 65.9 nM. Also, the logD at 24 h, 100 µM in data set [6] was determined as 3.48.
Take `Cc1cc(OCC(=O)N(C)C)cc(C)c1-c1cccc(COc2ccc(OCC(=O)O)c(F)c2)c1`: the Activity in data set [1] was 13.5%.
On to `CCCCOc1cc(C)c(-c2cccc(COc3ccc(OCC(=O)O)c(F)c3)c2)c(C)c1`, for which, in data set [1], the Activity came to 41.6%.
With `CC(=O)N(CC(=O)O)c1ccc(OCc2cccc(-c3c(C)cc(OCCCS(C)(=O)=O)cc3C)c2)cc1`, the Activity in data set [1] is 36.3%.
As to `CC(=O)N(CC(=O)O)c1ccc(OCc2cccc(-c3c(C)cc(OCCCS(C)(=O)=O)cc3C)c2)cc1C`, the Activity in data set [1] came to 18.4%.
`Cc1cc(O)cc(C)c1-c1cccc(COc2ccc(OCC(=O)O)c(F)c2)c1`: in data set [1], the Activity amounted to 44.3%. Further, in data set [4], the EC50 worked out at 110 nM. Further, the logD at 24 h, 100 µM in data set [6] was 2.37.
Turning to `Cc1cc(OCCCS(C)(=O)=O)cc(C)c1-c1cccc(COc2ccc(N(CC(=O)O)C(=O)c3ccoc3)cc2)c1`, the Activity in data set [1] worked out at 28.9%.
Take `CCCOc1cc(C)c(-c2cccc(COc3ccc(OCC(=O)O)c(F)c3)c2)c(C)c1`: in data set [1], the Activity stood at 47.9%. Also, in data set [4], the EC50 was determined as 106 nM. This compound yielded a pH-dependent lipophilicity (logD) at 24 h, 100 µM in data set [6] of 3.64.
With `Cc1cc(OCC(C)C)cc(C)c1-c1cccc(COc2ccc(OCC(=O)O)c(F)c2)c1`, the Activity in data set [1] was 35.2%.
Compound `Cc1cc(OCCCS(C)(=O)=O)cc(C)c1-c1cccc(COc2ccc(OCC(=O)O)c(F)c2)c1` yielded a logD at 24 h, 100 µM in data set [6] of 1.81.
In the case of `Cc1cc(OC(C)C)cc(C)c1-c1cccc(COc2ccc(OCC(=O)O)c(F)c2)c1`, the Activity in data set [1] was 36.9%.
Consider `COc1cc(C)c(-c2cccc(COc3ccc(OCC(=O)O)c(F)c3)c2)c(C)c1`, for which the Activity in data set [1] stood at 58.4%. Further, the EC50 in data set [4] is 49.7 nM. In data set [6], this compound had a logD at 24 h, 100 µM of 3.2.
Take `Cc1cc(OCC(=O)N2CCOCC2)cc(C)c1-c1cccc(COc2ccc(OCC(=O)O)c(F)c2)c1`: in data set [1], the Activity is 18.4%.
On to `Cc1cc(OCc2ccccc2)cc(C)c1-c1cccc(COc2ccc(OCC(=O)O)c(F)c2)c1`, for which the Activity in data set [1] came out at 26.4%.
Regarding `Cc1cc(OCCCS(C)(=O)=O)cc(C)c1-c1cccc(COc2ccc3c(c2)OC[C@H]3CC(=O)O)c1`, the outcome in the data set with Mus musculus [3] and in the data set with Mus musculus [8] was Active. In data set [6], this compound had a logD at 24 h, 100 µM of 2.43.
`COCCCOc1cc(C)c(-c2cccc(COc3ccc(OCC(=O)O)c(F)c3)c2)c(C)c1`: the Activity in data set [1] turned out to be 38%.
In the case of `COCCOc1cc(C)c(-c2cccc(COc3ccc(OCC(=O)O)c(F)c3)c2)c(C)c1`, the Activity in data set [1] was 48.7%. In addition, in data set [4], the half-maximal effective concentration (EC50) was determined as 104 nM. Besides, in data set [6], the logD at 24 h, 100 µM came to 3.15.
As for `Cc1cc(OCCCS(C)(=O)=O)cc(C)c1-c1cccc(COc2ccc(N(CC(=O)O)C(=O)c3ccccc3)cc2)c1`, the Activity in data set [1] came to 23.5%.
As to `Cc1cc(OCCCO)cc(C)c1-c1cccc(COc2ccc(OCC(=O)O)c(F)c2)c1`, in data set [1], the Activity is 44.4%. The EC50 in data set [4] turned out to be 110 nM. This compound also displayed a logD at 24 h, 100 µM in data set [6] of 2.73.
